A selection: hits, their analogues and other compounds. The true share with any hit is near 3.4%.
TRPML3 ag: human mucolipin-3 channel agonism | Q8TDD5 | HEK293 TRPML3-YFP, Fluo-8 calcium fluorescence; 100% = the carbachol control signal | activation, % at 3 µM | 220,000 compounds, 0.29% hits;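 active means activation above its plate's cutoff, the mean activation of the plate's test wells plus 3 SD, cut at about 12% in these data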;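 further: 0% = DMSO only wells and 100% = carbachol wells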
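Test system: HEK293 cells stably carrying human TRPML3-YFP; Doses: single dose, 3 µM final nominal compound, 0.3% DMSO final; Schedule: dye loading 1 h 37 °C then 30 min ambient, 125 s read; Technique: Fluo-8 calcium fluorescence; Benchmarks: high control carbachol 87 µM, low control DMSO.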
TAAR1 ag: human TAAR1 agonism. Q96RJ0. CHO RD-HGA16 TAAR1, Fluo-8 calcium fluorescence; vehicle wells 0%, saturating PEA agonist 100%. AID 624467. 360,000 compounds, 0.99% hits. activation, % at 3 µM;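 active means activation above the mean activation of all test compounds in the run plus 3 SD, cut at about 38% in these data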
Target sequence (Q96RJ0 whole entry, looked up): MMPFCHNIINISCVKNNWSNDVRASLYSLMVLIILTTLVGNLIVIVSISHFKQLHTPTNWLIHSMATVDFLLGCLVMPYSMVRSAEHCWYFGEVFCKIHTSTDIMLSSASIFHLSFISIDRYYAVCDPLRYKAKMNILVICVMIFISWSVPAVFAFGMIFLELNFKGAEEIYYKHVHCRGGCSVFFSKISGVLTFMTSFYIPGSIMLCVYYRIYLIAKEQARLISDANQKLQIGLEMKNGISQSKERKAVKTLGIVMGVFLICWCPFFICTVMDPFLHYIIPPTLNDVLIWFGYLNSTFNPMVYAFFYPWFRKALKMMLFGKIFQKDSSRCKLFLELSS
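test system = CHO RD-HGA16 cells carrying human TAAR1 plus Gα16 | schedule = 17-24 h seeding, 75 min 37 °C dye, 30 min RT | compound dosing = 3 µM single concentration | control set = DMSO and PEA EC100 | replicates = n 1 | signal = Fluo-8 fluorescence, 5 s baseline then 140 s kinetic read | measure = percent activation vs PEA EC100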
LANA-H2B inh: blocks KSHV LANA binding to histone H2A/H2B; Q9QR71; cell-free LANA-H2A/H2B peptide, fluorescence polarization; inhibition, % (test concentration not listed); 320,000 compounds, 0.6% hits; AID 2629; in the data active means inhibition mostly above about 10%, no sharp cut-off; inactive means mostly below about 6.7%
TRPN1 ag: agonists of zebrafish TRPN1 channel; HEK293 zebrafish TRPN1-YFP, Fluo-8 calcium fluorescence; 100% = response to 87 µM carbachol; activation, % at 3 µM; 220,000 compounds, 0.18% hits;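 active means activation above its plate's cutoff, the mean activation of test wells on that plate plus 3 SD, cut at about 19% in these data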;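 further: 0% = DMSO alone and 100% = 87 µM carbachol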
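Control set: carbachol 87 µM as high control, DMSO as low control; system: HEK293 stable line with zebrafish TRPN1-YFP; read-out: % activation versus carbachol response; detection: intracellular calcium fluorescence with Fluo-8; doses: single test compound dose, 3 µM nominal, 0.3% DMSO; schedule: dye 1 h 37 °C plus 30 min RT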
TAAR1 antag: human TAAR1 antagonism | Q96RJ0 | CHO RD-HGA16 TAAR1, Fluo-8 calcium fluorescence, antagonist | inhibition, % at 3 µM | 360,000 compounds, 1.5% hits | AID 624466;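 active means inhibition above a per-plate cutoff, the mean inhibition of test compounds on that plate plus 3 SD, cut at about 49% in these data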;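 further: 0% = DMSO plus EC80 beta-PEA response and 100% = DMSO alone without agonist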
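Test system: RD-HGA16 CHO cells with stable hTAAR1 and Gα16 / Probe or stimulus: EC80 β-phenethylamine stimulus / Times: seeding 17-24 h prior, 75-min 37 °C, 30-min RT dye loading / Detection: Fluo-8 calcium-sensitive fluorescence / Read-out basis: % inhibition scaled between DMSO and EC80 PEA controls / Repeats: singlicate, one well per test compound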
GPR7 antag: human neuropeptides B/W receptor 1 antagonism; P48145; GPR7-expressing cells, fluorescence antagonist assay; inhibition, % at 4.4 µM; 290,000 compounds, 1.1% hits; in the data active means inhibition above about 16%, passing the limit was not always enough;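 further: cells stimulated with the agonist NPW; 0% = agonist with vehicle and 100% = vehicle without agonist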
Target sequence (P48145 whole entry, looked up): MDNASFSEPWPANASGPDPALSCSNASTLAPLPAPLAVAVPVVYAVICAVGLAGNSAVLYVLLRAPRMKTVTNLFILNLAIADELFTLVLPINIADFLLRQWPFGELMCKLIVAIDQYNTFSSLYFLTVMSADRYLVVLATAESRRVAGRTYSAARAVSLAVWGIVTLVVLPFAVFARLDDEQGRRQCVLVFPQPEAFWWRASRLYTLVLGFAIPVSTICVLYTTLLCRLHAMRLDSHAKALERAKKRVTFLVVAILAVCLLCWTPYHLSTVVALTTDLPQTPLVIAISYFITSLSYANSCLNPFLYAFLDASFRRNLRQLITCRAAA
TAAR1 ag conf: human TAAR1 agonism, confirmed. shares compounds with TAAR1 ag. CHO RD-HGA16 TAAR1, Fluo-8 calcium fluorescence; scaled: DMSO 0%, maximal phenethylamine 100%. activation, % at 3 µM. 2,400 compounds, 82% hits. AID 651783;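 active means activation above a cutoff set at the run's mean compound activation plus 3 SD, cut at about 39% in these data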
Ga16 nonsel ag: counter-screen for TAAR1 agonists: nonselective agonists in parental cells. shares compounds with TAAR1 ag. CHO-Ga16 parental, Fluo-8 calcium fluorescence; normalized to maximal ATP response, DMSO zero. activation, % at 3 µM. 2,400 compounds, 50% hits;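 active means activation above the run cutoff, the mean activation over all tested wells plus 3 SD, cut at about 12% in these data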;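 further: 0% = DMSO wells and 100% = maximal ATP response on the peak over basal ratio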
TAAR1 desens: TAAR1 response desensitization, agonist counter-screen. AID 651951. 2,400 compounds, 46% hits. CHO RD-HGA16 hTAAR1, Fluo-8 calcium, beta-PEA response inhibition. shares compounds with TAAR1 ag. inhibition, % at 3 µM;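 active means inhibition above the run cutoff, the mean inhibition of all test compounds plus 3 SD, cut at about 49% in these data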;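 further: beta-PEA stimulus applied at its EC80; loss of beta-PEA calcium signal after compound pretreatment read as receptor desensitization; 0% = DMSO with beta-PEA at EC80 and 100% = DMSO alone without agonist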
Ga16 nonsel ant: nonselective Ga16 antagonist in TAAR1 agonist counter-screen | shares compounds with TAAR1 ag | CHO-Ga16 ATP-induced calcium, Fluo-8 fluorescence | inhibition, % at 3 µM | 2,400 compounds, 39% hits;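 active means inhibition above the plate's mean compound inhibition plus 3 SD, computed per plate, cut at about 22% in these data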;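 further: 0% = EC80 ATP with DMSO and 100% = DMSO wells without ATP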
Active calls of the source: *; · = no result given.

SMILES | TRPML3 ag | TAAR1 ag | LANA-H2B inh | TRPN1 ag | TAAR1 antag | GPR7 antag | TAAR1 ag conf | Ga16 nonsel ag | TAAR1 desens | Ga16 nonsel ant
O=S(=O)(Cc1ccccc1)NCCc1cccc(Cl)c1 | · | 44* | -1 | · | -6 | 1 | 77* | 1 | 36 | 1
COc1ccccc1NC(=O)c1ccc(NC(=O)COC(=O)C(C)C)cc1 | -1 | 2 | 8 | 1 | 0 | -2 | · | · | · | ·
COc1ccc(/C=N/Nc2cc(C)nc(N3CCOCC3)n2)cc1 | 0 | 1 | -5 | 1 | -24 | 8 | · | · | · | ·
NC(=Nc1ccc(Br)cc1)c1ccccc1 | · | 50* | 0 | · | 40 | 4 | 55* | 27* | 49 | 18
Cc1ccccc1NC(=S)NCCc1ccccc1 | 0 | 49* | -1 | -1 | -13 | 4 | 82* | 2 | 39 | 3
Cc1cc(C)c(C#N)c(SCC(=O)c2cc(C)n(CCc3ccccc3)c2C)n1 | 0 | 91* | -7 | 3 | 52* | -8 | 93* | 2 | 100* | 17
COCCCn1c(O)c(/C=C2\N=C(C#N)C(=Nc3ccc(C)cc3)O2)sc1=S | 2 | 52* | -4 | 8 | 74* | -9 | 20 | 15* | 10 | 25*
Cc1cc(/C=N/Nc2ncnc(N)c2[N+](=O)[O-])c(C)n1-c1ccccc1 | 1 | 73* | -4 | 1 | 11 | -9 | 120* | 49* | 83* | 16
CCOc1cccc(-c2c(C(=O)N/N=C/c3ccoc3)nnn2-c2nonc2N)c1 | · | 83* | 0 | · | -3 | -7 | 73* | 32* | 7 | 9
COC(=O)c1c(C)[nH]c(C(=O)COc2ccc3ccc(=O)oc3c2)c1C | · | 59* | 3 | · | 51* | · | 19 | 14* | 50* | 31*
Cc1cc(C(=O)Nc2cccc(O)c2)c(C)o1 | 0 | 50* | -3 | -1 | 0 | -14 | 50* | 17* | 3 | 5
COc1ccc(NC(=S)N2CCc3ccccc3C2)cc1 | 0 | 84* | 1 | 1 | 53* | -5 | 93* | 9 | 31 | -3
CCOC(=O)C1CCCN(C(=O)c2sc3nc(-c4ccc(F)cc4)cn3c2C)C1 (centres undefined) | 3 | 10 | -7 | 5 | 17 | -1 | · | · | · | ·
O=C(c1cccc(F)c1)N1CCN(C2CCCCC2)CC1 | 0 | 6 | -1 | 0 | -20 | 13 | · | · | · | ·
O=S(=O)(N1CCCCC1)n1nnc2cc3ccccc3cc21 | · | 4 | · | · | -25 | · | · | · | · | ·
CCCOC(c1ccccc1)(c1ccc(C(F)(F)F)cc1)C(Oc1nc(C)cc(C)n1)C(=O)O (centres undefined) | · | 25 | 4 | · | -4 | 5 | · | · | · | ·
Oc1c(C=Nc2cccc3cccnc23)sc2ccccc12 | 9 | 130* | -6 | 12 | 94* | -9 | 39* | 69* | 58* | 69*
O=C(O)C1CCC(N2C(=O)c3c(Cl)c(Cl)c(Cl)c(Cl)c3C2=O)CC1 (centres undefined) | · | · | 4 | · | · | -9 | · | · | · | ·
CCOC(=O)CNC(=O)Cn1cnc2c(oc3ccccc32)c1=O | · | 1 | -2 | · | -16 | 5 | · | · | · | ·
CN(C)c1nc(OCCOC(=O)COc2ccc(Cl)cc2Cl)nc(N(C)C)n1 | 0 | 8 | 4 | 0 | 8 | -14 | · | · | · | ·
Fc1ccccc1Nc1ncnc2c1nnn2Cc1ccccc1 | · | 8 | -5 | · | -20 | 34 | · | · | · | ·
O=S1(=O)N=C(N2CCc3ccccc3C2)c2ccccc21 | 0 | 63* | 5 | 1 | 3 | -2 | 61* | 3 | 9 | 8
Cc1oc(-c2ccccc2Cl)nc1CS(=O)(=O)CC(=O)NCCc1ccccc1 | · | 72* | -1 | · | 50* | 1 | 85* | 4 | 72* | 6
Cc1ccccc1C(=O)NNC(=S)NC(=O)c1ccc(Cl)cc1Cl | 57* | 181* | 4 | 72* | 109* | -4 | 132* | 103* | 104* | 81*
Cc1nn(CC(=O)N2CCc3ccccc3C2)c(C)c1[N+](=O)[O-] | -1 | 58* | 1 | 1 | -13 | 7 | 69* | 1 | 23 | 3
SMILES | TRPML3 ag | TAAR1 ag | LANA-H2B inh | TRPN1 ag | TAAR1 antag | GPR7 antag | TAAR1 ag conf | Ga16 nonsel ag | TAAR1 desens | Ga16 nonsel ant
C=CCNc1cccc2c1S(=O)(=O)N[C@@H](Cc1ccccc1)CO2 | · | -2 | · | · | -2 | · | · | · | · | ·
CN1CCN(C(c2ccc(Br)cc2)c2cc(Cl)c3cccnc3c2O)CC1 (centres undefined) | · | 69* | 5 | · | -13 | -2 | 121* | 88* | 76* | 43*
CCN(CC)C(=O)Oc1ccc2oc(=O)cc(-c3cc4cccc(OC)c4o3)c2c1 | · | -3 | 5 | · | 25 | -6 | · | · | · | ·
OC[C@@H]1CN(Cc2cccc(C(F)(F)F)c2)C[C@H](n2cnc3c(NCc4ccc(F)cc4)ncnc32)O1 | · | 8 | · | · | 30 | · | · | · | · | ·
NC(=NCCc1ccc(Cl)cc1)NS(=O)(=O)c1ccccc1 | · | 3 | 2 | · | -20 | 4 | · | · | · | ·
CCN1C(=O)[C@H]2[C@@H](c3ccc(C(F)(F)F)cc3)N[C@]3(CCCN(Cc4ccc(Cl)cc4)C3=O)[C@H]2C1=O | · | 2 | · | · | -17 | · | · | · | · | ·
Clc1nssc1=Nc1ccccc1 | 1 | · | · | 1 | · | -5 | · | · | · | ·
CC(=O)NCCNc1nc(NCc2cccs2)nc2ccsc12 | · | 34 | · | · | 23 | · | · | · | · | ·
O=S1(=O)N[C@@H](Cc2ccccc2)COc2cc(NC3CC3)ccc21 | · | 1 | · | · | -29 | · | · | · | · | ·
CC1CC1C(=O)OCC(=O)N(C)c1c(N)n(Cc2ccccc2)c(=O)[nH]c1=O (centres undefined) | · | 51* | -1 | · | -20 | · | 4 | 14* | 3 | 9
CCn1c(SCC(=O)N2c3ccccc3CCc3ccccc32)nc2c1c(=O)n(C)c(=O)n2C | 1 | 6 | 2 | 0 | 14 | -2 | · | · | · | ·
CCCOC(=O)CN1C(=O)c2ccc(C(=O)OCCC)cc2C1=O | -1 | 6 | -3 | -2 | -37 | 4 | · | · | · | ·
COc1ccc(C(=O)NNC(=S)NC(=O)C(C)(C)C)cc1 | 17* | 145* | 2 | 41* | 98* | 16 | 106* | 90* | 48 | 44*

Screening results (PubChem)
